# According to ChEMBL document CHEMBL4699414, “Hit-to-lead optimization of novel benzimidazole phenylacetamides as broad spectrum trypanosomacides” (RSC Med Chem, 2020):
# Columns and labels:
# Trypanosoma cruzi [1] = experiment: Antitrypanosomal activity against Trypanosoma cruzi infected in rat H9c2 infected with trypomastigotes from parasite-infected monkey LLC-MK2 cells measured after 72 hrs by DRAQ5 DNA dye based microscopic imaging analysis; type: functional, organism-based; details: H9c2, 72 h
# [2] = Cytotoxicity against rat H9c2 cells assessed as reduction in cell viability; type: cell-based
# [3] = test system: Trypanosoma brucei brucei; experiment: Antitrypanosomal activity against Trypanosoma brucei brucei Lister 427 assessed as parasite growth inhibition measured after 48 hrs by alamar blue assay; details: Lister 427, 48 h
# HEK293 = experiment: Cytotoxicity against human HEK293 cells assessed as reduction in cell viability measured after 48 hrs by resazurin assay relative to control; type: cell-based; details: hek293, 48 h
# Summary of the method: (§1)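 HEK293 cells from ATCC; Alamar Blue viability read-out run per earlier method.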
# [4] = Cytotoxicity against human HepG2 cells assessed as reduction in cell viability measured after 48 hrs by CellTiter-Glo assay; type: cell-based
# Summary of the method: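 HepG2 human hepatoma cells from GSK Biological Reagents and Assay Development (Stevenage, UK); viability read-out per earlier method.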
# [5] = Lipophilicity, logP of the compound; type: physicochemical; details: octanol/water
# [6] = Cytotoxicity against human HEK293 cells assessed as reduction in cell viability measured after 48 hrs by resazurin assay; type: cell-based; summary of the method: as §1
# Trypanosoma cruzi [7] = experiment: (§2) Antitrypanosomal activity against recombinant Trypanosoma cruzi intracellular amastigotes expressing beta-galactosidase infected in mouse NIH/3T3 cells assessed as parasite growth inhibition incubated for 4 days by resorufin-beta-D-galactopiranoside substrate based fluorescence assay; type: functional, organism-based; details: NIH3T3, 96 h
# [8] = as §2, with “Selectivity index, ratio of CC50 for mouse NIH/3T3 cells to IC50 for” for “Antitrypanosomal activity against”; type: toxicity, cell-based; details: time 4 day, read-out: Ratio CC50/IC50
# [9] = Selectivity index, ratio of CC50 for rat H9c2 cells assessed as reduction in cell viability to IC50 for Trypanosoma cruzi infected in rat H9c2 infected with trypomastigotes from parasite-infected monkey LLC-MK2 cells measured after 72 hrs by DRAQ5 DNA dye based microscopic imaging analysis; type: toxicity; details: read-out: Ratio CC50/IC50
# [10] = Selectivity index, ratio of CC50 for human HEK293 cells assessed as reduction in cell viability measured after 48 hrs by resazurin assay to IC50 for Trypanosoma brucei brucei Lister 427 […] assessed as parasite growth inhibition measured after 48 hrs by alamar blue assay; type: toxicity, cell-based; details: read-out: Ratio CC50/IC50
IC50 (Trypanosoma cruzi [1]),IC50 [3],logP [5],IC50 (Trypanosoma cruzi [7]),SMILES,CC50 [2],Activity (HEK293),CC50 at 48 h [4],CC50 at 48 h [6],selectivity ratio at 96 h [8],selectivity ratio at 72 h [9],selectivity ratio at 48 h [10]
10 µM,19 µM,5.5,,CCCn1c(NC(=O)Cc2ccc(Cl)cc2)nc2c(Br)cccc21,> 50 µM,54 µM,> 50 µM,,,,
,,4.7,0.63 µM,CCCn1c(NC(=O)Cc2ccc(Cl)cc2)nc2ccccc21,> 50 µM,,> 50 µM,> 83 µM,79,40,50
0.5 µM,4.4 µM,5.3,,CCCn1c(NC(=O)Cc2ccc(Cl)cc2)nc2cc(Cl)ccc21,7.94 µM,84 µM,> 50 µM,,,,
2.5 µM,2.6 µM,4.6,,CCCn1c(NC(=O)Cc2ccccc2C)nc2ccccc21,> 50 µM,,> 50 µM,> 83 µM,,,
